Test results as given in ChEMBL document CHEMBL4270526, “A novel NAE/UAE dual inhibitor LP0040 blocks neddylation and ubiquitination leading to growth inhibition and apoptosis of cancer cells” (Eur J Med Chem, 2018).
The source made the active and inactive calls. The calls are words filed in the database; no cut-off is given here.

Key:
K562 = test: Antiproliferative activity against human K562 cells after 48 hrs by CCK8 assay; type: functional, cell-based; details: K562, 48 h
Method in brief: (§1)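 Cells seeded at 6 × 10^3 cells/well and left 12 h at 37 °C, 5% CO2. Medium then replaced with serial compound dilutions, bortezomib as positive control. After 48 h, CCK-8 added for 4 h and absorbance read at 450 nm. Three repeats; IC50 from normalized nonlinear regression of inhibition curves.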

[1] = target: T1, NEDD8 activating enzyme (Homo sapiens) (UniProt Q8TBC4+Q13564); test: Inhibition of NAE-mediated CRL neddylation in human AGS cells assessed as increase in p27 level after 24 hrs by Western blot analysis; type: cell-based
Method in brief: (§2)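 AGS cells given 2, 4, 6, 8 or 10 μM compound or 0.1% DMSO for 24 h, washed in ice-cold PBS and lysed in RIPA on ice. Equal protein loads run by SDS-PAGE: non-reducing for NEDD8/SUMO/Ub conjugates, reducing for p27, NRF2, CDT1 and cleaved caspase-3. Blotted to PVDF with primary antibody overnight at 4 °C and HRP secondary, ECL detection, densitometry. Three repeats.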

[2] = target: T1, NEDD8 activating enzyme (Homo sapiens); test: Inhibition of NAE in human AGS cells assessed as reduction in Cullins-NEDD8 conjugation level at 10 to 90 uM after 24 hrs by Western blot analysis; type: cell-based
A549 = test: Antiproliferative activity against human A549 cells after 48 hrs by CCK8 assay; type: functional, cell-based; details: A549, 48 h; method in brief: as §1
[3] = target: T1, NEDD8 activating enzyme (Homo sapiens); test: Inhibition of NAE-mediated CRL neddylation in human AGS cells assessed as increase in CDT1 level after 24 hrs by Western blot analysis; type: cell-based; method in brief: as §2
SK-OV-3 = test: Antiproliferative activity against human SKOV3 cells after 48 hrs by CCK8 assay; type: functional, cell-based; details: SK-OV-3, 48 h; method in brief: as §1
AGS = test: Antiproliferative activity against human AGS cells after 48 hrs by CCK8 assay; type: functional, cell-based; method in brief: as §1
[4] = target: T1, NEDD8 activating enzyme (Homo sapiens); test: Inhibition of NAE in human AGS cells assessed as reduction in Ubc12-NEDD8 conjugation level at 10 to 90 uM after 24 hrs by Western blot analysis; type: cell-based
HCT-116 = test: Antiproliferative activity against human HCT116 cells after 48 hrs by CCK8 assay; type: functional, cell-based; details: HCT-116, 48 h; method in brief: as §1
[5] = target: T1, NEDD8 activating enzyme (Homo sapiens); test: Inhibition of NAE-mediated CRL neddylation in human AGS cells assessed as increase in NRF2 level after 24 hrs by Western blot analysis; type: cell-based; method in brief: as §2
[6] = target: T1, NEDD8 activating enzyme (Homo sapiens); test: Inhibition of NAE in human AGS cells assessed as reduction in Uba3-NEDD8 conjugation level at 10 to 90 uM after 24 hrs by Western blot analysis; type: cell-based
BXPC-3 = test: Antiproliferative activity against human BxPC3 cells after 48 hrs by CCK8 assay; type: functional, cell-based; details: BXPC-3, 48 h; method in brief: as §1
[7] = Antiproliferative activity against HEK293T cells after 48 hrs by CCK8 assay; type: cell-based, HEK-293T; details: human, read-out: LC50
[8] = Antiproliferative activity against human LO2 cells after 48 hrs by CCK8 assay; type: cell-based, L02; details: read-out: LC50
[9] = Antiproliferative activity against HUVEC after 48 hrs by CCK8 assay; type: cell-based; details: human, read-out: LC50
[10] = Hemolytic activity against rabbit erythrocytes assessed as hemolysis at 100 uM measured after 1 hr; type: ADME, cell-based, Oryctolagus cuniculus, Erythrocyte; details: read-out: Activity
Method in brief: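 Rabbit erythrocytes pelleted at 3000 rpm for 10 min, washed twice and resuspended in PBS. Mixed 1:1 with 200 μM compound solution in PBS, 1 h at 37 °C. PBS served as 0% and 1% Triton X-100 as 100% hemolysis. After centrifugation, supernatant hemoglobin read at 540 nm; % hemolysis calculated relative to the Triton and PBS controls.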

| Structure (SMILES) | IC50 (K562) [µM] | inhibition [1] | inhibition [2] | IC50 (A549) [µM] | inhibition [3] | IC50 (SK-OV-3) [µM] | IC50 (AGS) [µM] | inhibition [4] | IC50 (HCT-116) [µM] | inhibition [5] | inhibition [6] | IC50 (BXPC-3) [µM] | CC50 at 48 h [7] [µM] | CC50 at 48 h [8] [µM] | CC50 at 48 h [9] [µM] | hemolysis at 1 h, 100 µM [10] [%] |
| --- | --- | --- | --- | --- | --- | --- | --- | --- | --- | --- | --- | --- | --- | --- | --- | --- |
| O=c1cc(-c2cnc(O)nc2O)c2ccc(N3CCC(NCCc4ccccc4)CC3)cc2o1 | > 30 | inactive | inactive | > 30 | inactive | > 30 | > 30 | inactive | > 30 | inactive | inactive | > 30 | – | – | – | – |
| Clc1ccc(CCNC2CCN(Cc3ccccc3)CC2)c(Cl)c1 | 5.51 | – | – | 5.55 | – | 9.26 | 9.92 | – | 10.6 | – | – | 12.4 | – | – | – | – |
| CC(C)C[C@H](NC(=O)[C@H](Cc1ccccc1)NC(=O)c1cnccn1)B(O)O [BORTEZOMIB] | – | – | – | – | – | – | – | – | – | – | – | – | 0.016 | 0.398 | 0.018 | – |
| O=c1cc(-c2c[nH]nn2)c2ccc(N3CCC(NCCc4ccccc4)CC3)cc2o1 | > 30 | – | – | > 30 | – | > 30 | > 30 | – | > 30 | – | – | > 30 | – | – | – | – |
| O=c1cc(C#Cc2cccnc2)c2ccc(N3CCC(NCCc4ccccc4)CC3)cc2o1 | 3.3 | – | – | 3.35 | – | 7.7 | 1.66 | – | 2.69 | – | – | 4.33 | – | – | – | < 10 |
| NS(=O)(=O)OC[C@@H]1C[C@@H](n2ccc3c(N[C@@H]4CCc5ccccc54)ncnc32)C[C@@H]1O | – | – | – | – | – | – | – | – | – | – | – | – | 6.17 | 9.01 | 4.79 | 5.8 |

Continued by falling IC50 (K562), values first:

| IC50 (K562) [µM] | inhibition [1] | inhibition [2] | IC50 (A549) [µM] | inhibition [3] | IC50 (SK-OV-3) [µM] | IC50 (AGS) [µM] | inhibition [4] | IC50 (HCT-116) [µM] | inhibition [5] | inhibition [6] | IC50 (BXPC-3) [µM] | Structure (SMILES) | CC50 at 48 h [7] [µM] | CC50 at 48 h [8] [µM] | CC50 at 48 h [9] [µM] | hemolysis at 1 h, 100 µM [10] [%] |
| --- | --- | --- | --- | --- | --- | --- | --- | --- | --- | --- | --- | --- | --- | --- | --- | --- |
| 3.29 | – | – | 3.09 | – | 5.94 | 1.39 | – | 6 | – | – | 7.67 | Cc1cc(-c2cc(=O)oc3cc(N4CCC(NCCc5ccccc5)CC4)ccc23)ccc1C(F)(F)F | – | – | – | – |
| 3.26 | – | – | 3.77 | – | 6.42 | 1.89 | – | 5.82 | – | – | 8.44 | Cc1ccc(-c2cc(=O)oc3cc(N4CCC(NCCc5ccccc5)CC4)ccc23)cc1C | – | – | – | – |
| 2.63 | – | – | 2.48 | – | 4.35 | 1.71 | – | 2.79 | – | – | 2.01 | O=c1cc(C#CC2(O)CCCCC2)c2ccc(N3CCC(NCCc4ccccc4)CC3)cc2o1 | – | – | – | – |
| 1.53 | – | – | 3.83 | – | 3.22 | 1.26 | – | 6.11 | – | – | 2.82 | O=c1cc(-c2ccc(Oc3ccccc3)cc2)c2ccc(N3CCC(NCCc4ccccc4)CC3)cc2o1 | – | – | – | – |
| 1.32 | – | – | 3.1 | – | 7.5 | 1.42 | – | 4.27 | – | – | 1.33 | O=c1cc(C#Cc2cccc(Cl)c2)c2ccc(N3CCC(NCCc4ccccc4)CC3)cc2o1 | – | – | – | < 10 |
| 1.17 | – | – | 2.99 | – | 4.17 | 1.13 | – | 2.81 | – | – | 4.08 | O=c1cc(C#CC2CCCCC2)c2ccc(N3CCC(NCCc4ccccc4)CC3)cc2o1 | – | – | – | – |
